{"source": "paper PMC7047882", "about": "(Archives of biochemistry and biophysics, 2019)", "key": {"bovine brain tubulin [1]": {"biological_target": "T1, bovine brain tubulin (Bos taurus, UniProt P81947+Q6B856)", "T1 sequence (Q6B856 whole entry)": "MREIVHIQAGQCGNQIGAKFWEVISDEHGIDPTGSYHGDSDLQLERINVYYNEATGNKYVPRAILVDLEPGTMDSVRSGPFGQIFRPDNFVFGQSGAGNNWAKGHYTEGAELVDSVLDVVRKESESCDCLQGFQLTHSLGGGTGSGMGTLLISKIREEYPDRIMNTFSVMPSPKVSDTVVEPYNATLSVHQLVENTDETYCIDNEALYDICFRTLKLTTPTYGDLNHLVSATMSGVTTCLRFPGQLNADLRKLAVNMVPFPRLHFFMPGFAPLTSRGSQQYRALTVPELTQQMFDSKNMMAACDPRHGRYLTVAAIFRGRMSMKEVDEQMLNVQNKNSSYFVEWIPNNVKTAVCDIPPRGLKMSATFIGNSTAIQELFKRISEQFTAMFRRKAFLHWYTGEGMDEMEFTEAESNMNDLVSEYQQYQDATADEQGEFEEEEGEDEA", "T1 sequence (P81947 whole entry)": "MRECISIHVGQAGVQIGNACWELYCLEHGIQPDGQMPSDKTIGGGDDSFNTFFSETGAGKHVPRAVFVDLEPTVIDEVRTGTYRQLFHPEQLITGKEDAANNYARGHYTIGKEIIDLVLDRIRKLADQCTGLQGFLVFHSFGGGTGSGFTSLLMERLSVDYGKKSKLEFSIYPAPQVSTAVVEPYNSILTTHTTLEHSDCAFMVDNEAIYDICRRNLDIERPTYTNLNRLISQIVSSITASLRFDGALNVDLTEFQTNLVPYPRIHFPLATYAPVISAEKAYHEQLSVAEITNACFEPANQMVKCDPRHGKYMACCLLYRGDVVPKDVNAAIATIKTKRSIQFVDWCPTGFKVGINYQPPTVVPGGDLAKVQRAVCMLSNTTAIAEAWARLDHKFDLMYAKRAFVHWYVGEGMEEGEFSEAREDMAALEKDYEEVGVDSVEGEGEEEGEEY", "test": "biochemical", "assay_type": "binding", "conditions": "for inhibition at 30 µM: pH 6.9, read-out: Effect on DZA binding (% inhibition ± SE)"}, "bovine brain tubulin [2]": {"biological_target": "T1, bovine brain tubulin", "test": "Turbidity development", "assay_type": "biochemical", "outline": "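Electrophoretically homogeneous bovine brain tubulin, without the gel-filtration step used for the binding studies. Reactions were run in glass vessels in 0.1 M Mes, brought to pH 6.5 or 6.9 with NaOH, with MgCl2 (for example 2 mM, 22 °C). Test compounds were added from dimethyl sulfoxide stocks, with the same dimethyl sulfoxide concentration in controls. The read-out was turbidity development.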"}, "tubulin [3]": {"system": "tubulin", "conditions": "cited from earlier work"}, "tubulin [4]": {"system": "tubulin", "conditions": "cited from earlier work", "remark": "listed apart in the source"}, "bovine brain tubulin [5]": {"biological_target": "T1, bovine brain tubulin", "test": "Recovery of compound-induced aberrant tubulin polymer by centrifugation", "assay_type": "biochemical", "conditions": "for tubulin recovery by centrifugation (in words): pH 6.9, 2 mM MgCl2, 22 °C", "outline": "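Electrophoretically homogeneous bovine brain tubulin, without gel filtration, was used. Reaction mixtures contained 0.1 M Mes (pH 6.9 or 6.5, adjusted with NaOH) with 2 mM MgCl₂ at 22 °C. The test compound was added from dimethyl sulfoxide stocks, and controls received equal dimethyl sulfoxide. Reactions were run in glass vessels, and aberrant polymer was harvested by centrifugation and read as tubulin in pellets.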"}, "tubulin [6]": {"system": "tubulin", "conditions": "cited from earlier work", "remark": "listed apart in the source"}, "cultured cancer cells": {"system": "cultured cancer cells", "conditions": "cited from earlier work"}}, "note": "Where two headings read alike, the source gives them in different places.", "data": [{"smiles": "COc1cc2cc(c1Cl)N(C)C(=O)C[C@H](OC(=O)[C@H](C)N(C)C(C)=O)[C@]1(C)O[C@H]1[C@H](C)[C@@H]1C[C@@](O)(NC(=O)O1)[C@H](OC)/C=C/C=C(\\C)C2", "note": "[Maytansine, maytansine]", "values": [{"measurement": "inhibition at 30 µM", "setting": "bovine brain tubulin [1]", "result": "9.2 ± 6", "unit": "%"}]}, {"smiles": "CC(C)[C@H](O)C(=O)N[C@H]1Cc2ccc3c(c2)[C@]24C5=C(N=C(O5)[C@H](C(C)C)NC1=O)c1nc(Cl)c(o1)-c1c(Cl)[nH]c5cccc(c15)-c1cccc2c1N[C@@H]4O3", "note": "[DZA, diazonamide A]", "values": [{"measurement": "turbidity development (in words)", "setting": "bovine brain tubulin [2]; 0.1 M Mes (pH 6.5), 2 mM MgCl2, 22 °C", "result": "differed little from that with D10"}, {"measurement": "inhibition of tubulin assembly (in words)", "setting": "tubulin [3]", "result": "potent inhibitor"}, {"measurement": "inhibition of binding of [^3H]D10 to tubulin (in words)", "setting": "tubulin [4]", "result": "no inhibition"}, {"measurement": "tubulin recovery by centrifugation (in words)", "setting": "bovine brain tubulin [5]; 10 and 20 μM compound", "result": "large amounts"}, {"measurement": "tubulin recovered in pellets (in words)", "setting": "bovine brain tubulin [5]; pH 6.5, 2 mM MgCl2, 22 °C", "result": "almost all the tubulin"}, {"measurement": "inhibition of binding of [^3H]vinblastine to tubulin (in words)", "setting": "tubulin [6]", "result": "no inhibition"}, {"measurement": "inhibition of [^3H]DZA binding to tubulin (in words)", "setting": "bovine brain tubulin [1]", "result": "no inhibition of binding"}]}, {"smiles": "CC[C@H](C)[C@@H]([C@@H](CC(=O)N1CCC[C@H]1[C@H](OC)[C@@H](C)C(=O)N[C@@H](Cc1ccccc1)c1nccs1)OC)N(C)C(=O)[C@@H](NC(=O)[C@H](C(C)C)N(C)C)C(C)C", "note": "[D10, dolastatin 10]", "values": [{"measurement": "turbidity development (in words)", "setting": "bovine brain tubulin [2]; all conditions examined", "result": "Extensive turbidity development"}, {"measurement": "tubulin recovery by centrifugation (in words)", "setting": "bovine brain tubulin [5]; 10 and 20 μM compound", "result": "even larger amounts"}, {"measurement": "inhibition of [^3H]DZA binding to tubulin (in words)", "setting": "bovine brain tubulin [1]; without a tubulin preincubation", "result": "inhibition was negligible"}]}, {"smiles": "CN[C@H](C(=O)N[C@H](C(=O)N(C)[C@H](/C=C(\\C)C(=O)O)C(C)C)C(C)(C)C)C(C)(C)c1cn(C)c2ccccc12", "note": "[Hemiasterlin, hemiasterlin]", "values": [{"measurement": "tubulin recovery by centrifugation (in words)", "setting": "bovine brain tubulin [5]; 20 μM compound", "result": "a moderate amount"}, {"measurement": "inhibition at 30 µM", "setting": "bovine brain tubulin [1]", "result": "43 ± 3", "unit": "%"}]}, {"smiles": "CC[C@]1(O)C[C@@H]2CN(CCc3c([nH]c4ccccc34)[C@@](C(=O)OC)(c3cc4c(cc3OC)N(C)[C@H]3[C@@](O)(C(=O)OC)[C@H](OC(C)=O)[C@]5(CC)C=CCN6CC[C@]43[C@@H]65)C2)C1", "note": "[Vinblastine, vinblastine]", "values": [{"measurement": "tubulin recovery by centrifugation (in words)", "setting": "bovine brain tubulin [5]; 20 μM compound", "result": "even larger amounts"}, {"measurement": "inhibition of [^3H]DZA binding to tubulin (in words)", "setting": "bovine brain tubulin [1]", "result": "absolutely no inhibitory effect"}, {"measurement": "Effect on DZA binding (% enhancement ± SE; indicated by E before the value)", "setting": "bovine brain tubulin [1]; pH 6.9", "result": "E 11 ± 5%"}]}, {"smiles": "COc1ccc(C[C@H]2NC(=O)/C=C/C[C@@H]([C@H](C)[C@H]3O[C@@H]3c3ccccc3)OC(=O)[C@H](CC(C)C)OC(=O)[C@H](C)CNC2=O)cc1Cl", "note": "[Cryptophycin 1, cryptophycin 1]", "values": [{"measurement": "turbidity development (in words)", "setting": "bovine brain tubulin [2]; most conditions examined", "result": "little turbidity development"}, {"measurement": "IC50 values for cultured cancer cells (in words)", "setting": "cultured cancer cells", "result": "picomolar"}, {"measurement": "maximal inhibition of [^3H]DZA binding", "setting": "bovine brain tubulin [1]; preincubated tubulin, near maximal with 3 μM compound", "result": "50-60%"}]}, {"smiles": "COc1ccc(/C=C\\c2cc(OC)c(OC)c(OC)c2)cc1O", "note": "[Combretastatin A-4, combretastatin A-4]", "values": [{"measurement": "inhibition at 30 µM", "setting": "bovine brain tubulin [1]", "result": "17 ± 3", "unit": "%"}]}]}
